Experimental data taken from ChEMBL document CHEMBL5385870, “Amide containing NBTI antibacterials with reduced hERG inhibition, retained antimicrobial activity against gram-positive bacteria and in vivo efficacy” (Eur J Med Chem, 2023).
Values after ≈ are worked out from the molar mass of the structure shown. Active and inactive are the calls of the source. The rule behind the calls is not given here.

How the values were obtained:
[1] = target: Voltage-gated inwardly rectifying potassium channel KCNH2 (Homo sapiens, UniProt Q12809); assay: Inhibition of hERG fluorescence polarization assay; format: toxicity
Sequence of Voltage-gated inwardly rectifying potassium channel KCNH2 (Q12809 whole entry): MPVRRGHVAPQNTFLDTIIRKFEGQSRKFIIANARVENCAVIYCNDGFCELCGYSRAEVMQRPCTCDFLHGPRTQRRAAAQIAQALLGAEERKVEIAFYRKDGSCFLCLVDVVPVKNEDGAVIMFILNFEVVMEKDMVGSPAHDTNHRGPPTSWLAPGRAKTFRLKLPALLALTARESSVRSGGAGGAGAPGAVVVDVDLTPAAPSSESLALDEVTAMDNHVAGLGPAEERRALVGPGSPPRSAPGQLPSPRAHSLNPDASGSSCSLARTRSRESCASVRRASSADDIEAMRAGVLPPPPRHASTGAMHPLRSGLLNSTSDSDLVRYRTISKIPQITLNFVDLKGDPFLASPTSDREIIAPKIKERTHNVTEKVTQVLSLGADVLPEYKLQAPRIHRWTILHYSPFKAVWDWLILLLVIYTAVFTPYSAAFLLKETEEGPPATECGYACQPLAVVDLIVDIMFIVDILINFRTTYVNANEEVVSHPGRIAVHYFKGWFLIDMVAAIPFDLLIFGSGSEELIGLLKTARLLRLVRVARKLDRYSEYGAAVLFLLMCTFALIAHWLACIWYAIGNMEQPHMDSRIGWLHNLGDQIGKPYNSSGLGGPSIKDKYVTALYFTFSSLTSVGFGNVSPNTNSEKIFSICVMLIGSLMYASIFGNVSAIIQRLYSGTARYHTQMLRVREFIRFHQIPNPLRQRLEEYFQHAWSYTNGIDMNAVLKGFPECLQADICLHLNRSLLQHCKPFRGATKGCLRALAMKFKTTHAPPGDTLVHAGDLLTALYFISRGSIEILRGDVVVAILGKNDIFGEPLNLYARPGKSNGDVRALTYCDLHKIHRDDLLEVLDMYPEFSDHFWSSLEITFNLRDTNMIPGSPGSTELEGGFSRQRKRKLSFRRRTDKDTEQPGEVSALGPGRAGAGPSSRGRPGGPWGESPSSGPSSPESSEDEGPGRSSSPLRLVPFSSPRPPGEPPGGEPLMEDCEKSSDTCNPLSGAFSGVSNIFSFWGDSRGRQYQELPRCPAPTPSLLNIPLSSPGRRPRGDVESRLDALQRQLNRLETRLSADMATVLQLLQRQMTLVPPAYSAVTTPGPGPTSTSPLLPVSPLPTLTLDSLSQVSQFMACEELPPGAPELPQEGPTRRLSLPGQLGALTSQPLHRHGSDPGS

Staphylococcus aureus [2] = assay: Antimicrobial activity against Staphylococcus aureus ATCC 29213 assessed as reduction in bacterial growth incubated for 20 hrs by broth microdilution analysis; format: functional
Procedure, shortened: (§1)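 MIC was determined by broth microdilution per CLSI/EUCAST. Inoculum was 10^5 CFU/mL in cation-adjusted Mueller-Hinton broth with TES, with compounds in DMSO, incubated 20 h at 35 °C. MIC was read visually as the lowest concentration without turbidity. Tetracycline was the plate control.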

Escherichia coli [3] = assay: Antimicrobial activity against Escherichia coli ATCC 25922 assessed as reduction in bacterial growth incubated for 20 hrs by broth microdilution analysis; format: functional
Escherichia coli [4] = assay: Antimicrobial activity against Escherichia coli D22 assessed as reduction in bacterial growth incubated for 20 hrs by broth microdilution analysis; format: functional
Escherichia coli [5] = assay: Antimicrobial activity against Escherichia coli N43 assessed as reduction in bacterial growth incubated for 20 hrs by broth microdilution analysis; format: functional
Staphylococcus aureus [6] = assay: Antimicrobial activity against cefoxitin/ciprofloxacin/clindamycin/erythromycin/tetracycline/thiamulin/trimethoprim-resistant Staphylococcus aureus assessed as reduction in bacterial growth incubated for 20 hrs by broth microdilution analysis; format: functional; procedure, shortened: as §1
Staphylococcus aureus [7] = assay: Antimicrobial activity against cefoxitin/gentamicin/kanamycin/rifampicin/streptomycin/sulfamethoxazole/tetracycline-resistant Staphylococcus aureus assessed as reduction in bacterial growth incubated for 20 hrs by broth microdilution analysis; format: functional; procedure, shortened: as §1
Klebsiella pneumoniae = assay: Antimicrobial activity against Klebsiella pneumoniae assessed as reduction in bacterial growth incubated for 20 hrs by broth microdilution analysis; format: functional
[8] = Antimicrobial activity against Salmonella alachua RDK 030c assessed as reduction in bacterial growth incubated for 20 hrs by broth microdilution analysis; format: functional
Pseudomonas aeruginosa = assay: Antimicrobial activity against Pseudomonas aeruginosa RDK 184 assessed as reduction in bacterial growth incubated for 20 hrs by broth microdilution analysis; format: functional
Staphylococcus aureus [9] = assay: Antibacterial activity against Methicillin-resistant Staphylococcus aureus BAA-1717 infected in CD-1 mouse thigh infection model assessed as reduction in bacterial load at 50 mg/kg, ip […]; format: functional
Staphylococcus aureus [10] = assay: Antibacterial activity against Staphylococcus aureus assessed as bacterial growth inhibition; format: functional
Staphylococcus aureus [11] = assay: Antibacterial activity against methicilin-resistant Staphylococcus aureus assessed as bacterial growth inhibition; format: functional
DNA gyrase [12] = target: DNA gyrase (Staphylococcus aureus, UniProt P0A0K8+P20831); assay: Inhibition of Staphylococcus aureus DNA gyrase supercoiling incubated for 30 mins in presence of ATP; format: protein-complex assay
Sequence of DNA gyrase (Staphylococcus aureus, UniProt P0A0K8+P20831) (P0A0K8 whole entry): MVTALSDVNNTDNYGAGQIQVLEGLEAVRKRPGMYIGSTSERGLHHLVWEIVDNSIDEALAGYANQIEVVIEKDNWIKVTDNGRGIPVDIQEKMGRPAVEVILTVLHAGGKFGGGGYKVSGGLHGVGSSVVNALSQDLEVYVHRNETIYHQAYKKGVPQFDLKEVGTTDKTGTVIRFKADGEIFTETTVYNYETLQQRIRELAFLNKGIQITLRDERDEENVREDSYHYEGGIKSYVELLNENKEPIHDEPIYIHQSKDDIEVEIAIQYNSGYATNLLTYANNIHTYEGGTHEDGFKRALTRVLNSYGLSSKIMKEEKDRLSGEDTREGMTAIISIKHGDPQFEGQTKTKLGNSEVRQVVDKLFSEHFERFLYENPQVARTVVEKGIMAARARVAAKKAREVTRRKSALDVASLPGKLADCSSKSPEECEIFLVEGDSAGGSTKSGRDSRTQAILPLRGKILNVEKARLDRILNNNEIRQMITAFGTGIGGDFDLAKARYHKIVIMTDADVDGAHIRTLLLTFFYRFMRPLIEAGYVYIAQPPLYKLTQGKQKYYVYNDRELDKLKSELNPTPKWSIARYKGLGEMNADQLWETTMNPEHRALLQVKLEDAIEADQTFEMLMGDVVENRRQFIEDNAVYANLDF
Sequence of DNA gyrase (Staphylococcus aureus, UniProt P0A0K8+P20831) (P20831 whole entry): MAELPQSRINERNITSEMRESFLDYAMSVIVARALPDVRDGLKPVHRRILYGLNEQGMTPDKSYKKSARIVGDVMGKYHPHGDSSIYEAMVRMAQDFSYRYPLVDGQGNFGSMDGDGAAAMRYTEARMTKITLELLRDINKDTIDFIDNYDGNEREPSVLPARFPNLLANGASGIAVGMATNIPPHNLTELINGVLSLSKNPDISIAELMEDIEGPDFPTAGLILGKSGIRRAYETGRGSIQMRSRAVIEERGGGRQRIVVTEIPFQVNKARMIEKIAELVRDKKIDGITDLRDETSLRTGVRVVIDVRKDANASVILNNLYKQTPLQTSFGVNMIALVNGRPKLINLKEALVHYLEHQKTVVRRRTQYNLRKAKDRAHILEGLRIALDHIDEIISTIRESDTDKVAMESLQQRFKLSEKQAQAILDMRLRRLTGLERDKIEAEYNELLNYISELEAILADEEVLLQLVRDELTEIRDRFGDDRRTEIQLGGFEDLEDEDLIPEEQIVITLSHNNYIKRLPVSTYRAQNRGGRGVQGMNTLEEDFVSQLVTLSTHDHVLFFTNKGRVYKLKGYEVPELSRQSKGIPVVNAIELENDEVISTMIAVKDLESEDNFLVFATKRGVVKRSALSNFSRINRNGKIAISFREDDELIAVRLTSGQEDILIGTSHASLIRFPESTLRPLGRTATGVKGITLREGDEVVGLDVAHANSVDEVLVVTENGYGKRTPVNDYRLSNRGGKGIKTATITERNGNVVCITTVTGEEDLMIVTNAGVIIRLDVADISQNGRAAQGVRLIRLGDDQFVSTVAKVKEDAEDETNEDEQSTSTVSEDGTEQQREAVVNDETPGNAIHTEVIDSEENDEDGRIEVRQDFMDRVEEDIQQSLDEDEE
Procedure, shortened: (§2)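 Gyrase supercoiling plate assay (triplex capture on streptavidin plates with immobilized biotinylated oligonucleotide): 1.5 U enzyme, 0.75 µg relaxed pNO1 plasmid, inhibitor in 10% DMSO/0.008% Tween-20, 37 °C 30 min, 30 µl. Buffer for E. coli: 35 mM Tris pH 7.5, 1 mM ATP; S. aureus: 40 mM HEPES-KOH pH 7.6, 2 mM ATP, 500 mM K-glutamate. Diamond dye fluorescence (ex 495/em 537 nm). Pre-screen 100 and 1 µM; IC50 from seven concentrations by four-parameter fit, mean of two runs.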

DNA gyrase [13] = target: DNA gyrase (Escherichia coli, UniProt P0AES4+P0AES6); assay: Inhibition of Escherichia coli DNA gyrase supercoiling incubated for 30 mins in presence of ATP; format: protein-complex assay; procedure, shortened: as §2
Topoisomerase IV = Topoisomerase IV (Staphylococcus aureus, UniProt P0C1S7+P0C1U9); assay: Inhibition of Staphylococcus aureus DNA topoisomerase 4 relaxation activity measured for 30 mins; format: protein-complex assay
Sequence of Topoisomerase IV (P0C1U9 whole entry): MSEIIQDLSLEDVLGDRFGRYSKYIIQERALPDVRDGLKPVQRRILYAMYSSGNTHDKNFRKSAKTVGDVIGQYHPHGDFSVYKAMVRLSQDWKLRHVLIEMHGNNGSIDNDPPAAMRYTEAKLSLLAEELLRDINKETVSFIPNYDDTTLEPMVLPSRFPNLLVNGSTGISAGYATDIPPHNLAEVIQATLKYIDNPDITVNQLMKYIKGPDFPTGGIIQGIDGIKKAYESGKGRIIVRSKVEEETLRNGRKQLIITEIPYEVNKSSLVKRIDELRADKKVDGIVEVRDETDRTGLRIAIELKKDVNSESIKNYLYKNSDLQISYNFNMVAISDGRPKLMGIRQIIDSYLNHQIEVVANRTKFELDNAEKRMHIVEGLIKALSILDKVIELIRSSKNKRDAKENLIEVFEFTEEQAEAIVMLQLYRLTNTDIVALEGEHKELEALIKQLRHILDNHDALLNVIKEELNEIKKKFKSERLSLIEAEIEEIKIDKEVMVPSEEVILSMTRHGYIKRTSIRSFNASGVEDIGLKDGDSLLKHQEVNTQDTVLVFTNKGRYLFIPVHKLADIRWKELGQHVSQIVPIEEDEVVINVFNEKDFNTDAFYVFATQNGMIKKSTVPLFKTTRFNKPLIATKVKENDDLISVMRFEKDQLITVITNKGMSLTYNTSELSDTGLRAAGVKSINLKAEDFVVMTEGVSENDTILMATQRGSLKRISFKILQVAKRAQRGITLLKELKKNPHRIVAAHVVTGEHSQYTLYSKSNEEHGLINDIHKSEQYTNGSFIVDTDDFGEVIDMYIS
Sequence of Topoisomerase IV (P0C1S7 whole entry): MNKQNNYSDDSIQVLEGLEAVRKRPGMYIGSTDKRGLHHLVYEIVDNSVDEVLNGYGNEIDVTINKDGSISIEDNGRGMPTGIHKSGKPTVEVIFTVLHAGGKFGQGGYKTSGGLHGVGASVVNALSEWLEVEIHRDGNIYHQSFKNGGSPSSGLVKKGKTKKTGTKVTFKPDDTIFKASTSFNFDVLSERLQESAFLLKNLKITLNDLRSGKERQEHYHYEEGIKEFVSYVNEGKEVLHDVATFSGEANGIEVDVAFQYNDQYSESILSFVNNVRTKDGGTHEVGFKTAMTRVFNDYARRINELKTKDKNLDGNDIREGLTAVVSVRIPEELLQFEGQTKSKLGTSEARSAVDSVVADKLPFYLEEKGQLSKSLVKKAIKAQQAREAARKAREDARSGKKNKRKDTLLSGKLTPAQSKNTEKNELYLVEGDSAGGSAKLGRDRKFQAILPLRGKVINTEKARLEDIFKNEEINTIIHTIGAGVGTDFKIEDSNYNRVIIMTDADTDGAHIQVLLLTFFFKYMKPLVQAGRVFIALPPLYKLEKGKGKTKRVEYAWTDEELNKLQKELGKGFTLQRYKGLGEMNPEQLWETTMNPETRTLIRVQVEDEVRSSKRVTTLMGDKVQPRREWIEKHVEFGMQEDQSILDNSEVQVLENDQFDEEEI
Procedure, shortened: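 TopoIV relaxation plate assay: 1.5 U enzyme with 0.75 µg supercoiled pNO1 plasmid, inhibitor in 10% DMSO/0.008% Tween-20, 37 °C 30 min; E. coli buffer 40 mM HEPES-KOH pH 7.6 with 1 mM ATP, S. aureus buffer 50 mM Tris pH 7.5 with 1.5 mM ATP.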

[14] = Inhibition of Escherichia coli DNA topoisomerase 4 relaxation activity measured for 30 mins
Procedure, shortened: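 TopoIV relaxation plate assay: 1.5 U enzyme with 0.75 µg supercoiled pNO1 plasmid, inhibitor in 10% DMSO/0.008% Tween-20, 37 °C 30 min; E. coli buffer 40 mM HEPES-KOH pH 7.6 with 1 mM ATP, S. aureus buffer 50 mM Tris pH 7.5 with 1.5 mM ATP. Triplex capture, Diamond dye fluorescence 495/537 nm.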

[15] = target: DNA topoisomerase 2-alpha (Homo sapiens) (UniProt P11388); assay: Inhibition of human DNA topoisomerase 2-alpha assessed as residual activity at 100 uM incubated for 30 mins relative to control
HepG2 = assay: Cytotoxicity against human HepG2 cells assessed as inhibition of cell growth at 50 uM incubated for 72 hrs by […]; format: functional; design: scale not given: the % may be the effect or the level left
Procedure, shortened: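 HepG2 in DMEM with 10% FBS, 2 mM glutamine, penicillin/streptomycin, 37 °C, 5% CO₂; seeded 8,000 cells/well, attached overnight, then treated 1.25–100 µM or vehicle for 72 h. Metabolic activity by CellTiter 96 Aqueous One (MTS) absorbance 492 nm.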

Escherichia coli [16] = assay: Antimicrobial activity against multidrug-resistant Escherichia coli assessed as reduction in bacterial growth incubated for 20 hrs by broth microdilution analysis; format: functional; procedure, shortened: as §1
Staphylococcus aureus [17] = assay: Antimicrobial activity against multidrug-resistant Staphylococcus aureus assessed as reduction in bacterial growth incubated for 20 hrs by broth microdilution analysis; format: functional; procedure, shortened: as §1
Enterococcus faecalis = assay: Antimicrobial activity against Enterococcus faecalis DRK 057 assessed as reduction in bacterial growth incubated for 20 hrs by broth microdilution analysis; format: functional
Acinetobacter baumannii = assay: Antimicrobial activity against Acinetobacter baumannii assessed as reduction in bacterial growth incubated for 20 hrs by broth microdilution analysis; format: functional
hERG [18] = assay: Selectivity index, ratio of IC50 for inhibition of hERG fluorescence polarization assay to MIC for antimicrobial activity against Staphylococcus aureus ATCC 29213 assessed as reduction in bacterial growth; format: toxicity; conditions: human; read-out: Selectivity Index
hERG [19] = assay: Selectivity index, ratio of IC50 for inhibition of hERG fluorescence polarization assay to MIC for antimicrobial activity against multidrug-resisitant Staphylococcus aureus assessed as reduction in bacterial growth; format: toxicity; conditions: human; read-out: Selectivity Index
Staphylococcus aureus [20] = assay: Bactericidal activity against methicillin-resistant Staphylococcus aureus ATCC 43300 measured for 8 hrs by time-kill kinetics based analysis; format: functional, organism-based
Staphylococcus aureus [21] = assay: Bactericidal activity against methicillin-resistant Staphylococcus aureus ATCC 43300 at 8 times MIC measured for 24 hrs by time-kill kinetics based analysis; format: functional, organism-based
Staphylococcus aureus [22] = assay: Bactericidal activity against methicillin-resistant Staphylococcus aureus at 8 times MIC measured for 8 hrs by time-kill kinetics based analysis; format: functional, organism-based
Staphylococcus aureus [23] = assay: Induction of drug resistance methicillin-resistant Staphylococcus aureus assessed as fold increase in MIC after 7 passages incubated for 20 hrs by microbroth dilution method; format: functional
Procedure, shortened: (§3)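 For serial passage, MRSA was run through daily broth-microdilution MIC tests. Cells from the ½× MIC wells were harvested, adjusted to 10^5 CFU/mL and used to inoculate the next passage, for 14 days. Triplicates, with ciprofloxacin as comparator, and the experiment was repeated twice.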

[24] = Induction of drug resistance methicillin-resistant Staphylococcus aureus measured after 14 passages incubated for 20 hrs by microbroth dilution method; format: functional; procedure, shortened: as §3
[25] = Acute toxicity in zebrafish embryos assessed as lethal concentration compound administered from 6 hrs post fertilization and measured after 120 hrs post fertilization; design: species or system Danio rerio; conditions: in vivo
Procedure, shortened: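 Wild-type AB zebrafish embryos in E3 medium at 28 °C were exposed by immersion from 6 hpf to 0.39–25 µg/mL (top dose 12.5 µg/mL for one compound), with DMSO at most 0.25%. Controls were 0.25% DMSO and 25 µg/mL doxorubicin. Embryos were inspected daily for death and toxicity signs through 120 hpf. Runs were in triplicate, with 24 embryos per concentration.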

Staphylococcus aureus [26] = assay: Antibacterial activity against Methicillin-resistant Staphylococcus aureus BAA-1717 infected in CD-1 mouse thigh infection model assessed as reduction in bacterial load at 20 mg/kg, ip […]; format: functional; conditions: time 20 hrs
Staphylococcus aureus [27] = assay: Antibacterial activity against Methicillin-resistant Staphylococcus aureus BAA-1717 infected in CD-1 mouse thigh infection model assessed as reduction in bacterial load at 40 mg/kg, ip […]; format: functional
Staphylococcus aureus [28] = assay: Antibacterial activity against Methicillin-resistant Staphylococcus aureus BAA-1717 infected in CD-1 mouse thigh infection model assessed as fold change in log 10 cfu at 20 mg/kg, ip incubated for 2 hrs post infection; format: functional
Procedure, shortened: (§4)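 Female CD-1 neutropenic mice received 2.0×10^5 CFU of MRSA BAA-1717 (TCH 1516) by intramuscular injection into the right thigh. Thighs were excised at 2 h (therapy start controls) or 26 h, homogenised and plated for CFU/g. Four mice per group.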

Staphylococcus aureus [29] = assay: Antibacterial activity against Methicillin-resistant Staphylococcus aureus BAA-1717 infected in CD-1 mouse thigh infection model assessed as fold change in log 10 cfu at 40 mg/kg, ip incubated for 2 hrs post infection; format: functional; procedure, shortened: as §4
Staphylococcus aureus [30] = assay: Antibacterial activity against Methicillin-resistant Staphylococcus aureus BAA-1717 infected in CD-1 mouse thigh infection model assessed as fold change in log 10 cfu at 20 mg/kg, ip incubated for 26 hrs post infection; format: functional; procedure, shortened: as §4
Staphylococcus aureus [31] = assay: Antibacterial activity against Methicillin-resistant Staphylococcus aureus BAA-1717 infected in CD-1 mouse thigh infection model assessed as fold change in log 10 cfu at 40 mg/kg, ip incubated for 26 hrs post infection; format: functional; procedure, shortened: as §4

Structure (SMILES): O=c1ccc2ncc(=O)n3c2n1C[C@H]3CN1CCC(NCc2cc3c(cn2)OCCC3)CC1 [GEPOTIDACIN]
- IC50 [1]: > 30000 nM
- MIC (Staphylococcus aureus [2]): 0.279 µM (≈ 0.125 µg/mL)
- MIC (Escherichia coli [3]): 2.23 µM (≈ 1 µg/mL)
- MIC (Escherichia coli [4]): 0.279 µM (≈ 0.125 µg/mL)
- MIC (Escherichia coli [5]): 0.036 µM (≈ 0.0161 µg/mL)
- MIC (Staphylococcus aureus [6]): 0.138 µM (≈ 0.0619 µg/mL)
- MIC (Staphylococcus aureus [7]): 0.279 µM (≈ 0.125 µg/mL)
- MIC (Klebsiella pneumoniae): 17.8 µM (≈ 7.98 µg/mL)
- MIC [8]: 8.92 µM (≈ 4 µg/mL)
- MIC (Pseudomonas aeruginosa): 17.8 µM (≈ 7.98 µg/mL)
- Activity (Staphylococcus aureus [9]): 6.52 log10CFU/g

Structure (SMILES): COc1ccc2nccc(OC[C@@H]3CC[C@@H](NC(=O)c4cc(F)c(Br)c(F)c4)CO3)c2n1
- MIC (Staphylococcus aureus [10]): 0.016 µg/mL (≈ 0.0315 µM)
- MIC (Staphylococcus aureus [11]): 0.031 µg/mL (≈ 0.061 µM)
- IC50 (DNA gyrase [12]): 185 nM
- IC50 (DNA gyrase [13]): 365 nM
- IC50 (Topoisomerase IV): 341 nM
- IC50 [14]: 59 nM
- Activity [15]: 99.4%
- IC50 [1]: > 30000 nM
- Activity (HepG2): 89%
- MIC (Escherichia coli [16]): > 252 µM
- MIC (Staphylococcus aureus [2]): 0.031 µM (≈ 0.0158 µg/mL)
- MIC (Escherichia coli [3]): 252 µM (≈ 128 µg/mL)
- MIC (Escherichia coli [4]): 252 µM (≈ 128 µg/mL)
- MIC (Escherichia coli [5]): 0.061 µM (≈ 0.031 µg/mL)
- MIC (Staphylococcus aureus [6]): 0.061 µM (≈ 0.031 µg/mL)
- MIC (Staphylococcus aureus [7]): 0.031 µM (≈ 0.0158 µg/mL)
- MIC (Staphylococcus aureus [17]): 0.124 µM (≈ 0.063 µg/mL)
- MIC (Klebsiella pneumoniae): > 252 µM
- MIC [8]: > 252 µM
- MIC (Pseudomonas aeruginosa): > 252 µM
- MIC (Enterococcus faecalis): 4.07 µM (≈ 2.07 µg/mL)
- MIC (Acinetobacter baumannii): 252 µM (≈ 128 µg/mL)
- selectivity ratio (hERG [18]): ≥ 953
- selectivity ratio (hERG [19]): ≥ 492
- Activity (Staphylococcus aureus [20]): Dose-Dependent Effect
- Activity (Staphylococcus aureus [21]): inactive
- Activity (Staphylococcus aureus [22]): Active
- fold change (FC) (Staphylococcus aureus [23]): 8
- MIC [24]: 0.128 µg/mL (≈ 0.252 µM)
- LC50 at 114 h [25]: > 25 µg/mL
- Activity (Staphylococcus aureus [26]): 5.43 log10CFU/g
- Activity (Staphylococcus aureus [27]): 5.01 log10CFU/g
- FC (Staphylococcus aureus [28]): -0.47
- FC (Staphylococcus aureus [29]): -0.89
- FC (Staphylococcus aureus [30]): -3.43
- FC (Staphylococcus aureus [31]): -3.85
